This note sets out measurements from ChEMBL document CHEMBL4028818, “Tricyclic 4,4-dimethyl-3,4-dihydrochromeno[3,4-d]imidazole derivatives as microsomal prostaglandin E2 synthase-1 (mPGES-1) inhibitors: SAR and in vivo efficacy in hyperalgesia pain model” (Bioorg Med Chem Lett, 2017).

SMILES strings stand for the structures.

One data set deals with T1, Prostaglandin E synthase (Homo sapiens, UniProt O14684).
T1 sequence (O14684 whole entry): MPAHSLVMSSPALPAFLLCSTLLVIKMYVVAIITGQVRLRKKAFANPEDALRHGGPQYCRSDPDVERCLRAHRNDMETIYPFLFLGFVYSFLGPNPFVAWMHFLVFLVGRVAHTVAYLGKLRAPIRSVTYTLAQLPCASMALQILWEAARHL
In words: Inhibition of mPGES-1 in human A549 cells assessed as decrease in IL1beta induced PGE2 release preincubated for 30 mins followed by IL-1beta addition after 16 to 20 hrs by HTRF method. Format: cell-based. Background: Time-resolved FRET reads energy transfer from a long-lived donor to a nearby acceptor.

Another data set addresses CYP2D6 (Homo sapiens, UniProt P10635). In words: (§1) Inhibition of CYP2D6 in human liver microsomes at 10 uM measured after 20 mins in presence of NADPH by LC/MS/MS analysis relative to control. The format is ADME. Particulars: liver microsomes. A digest of the protocol:
(§2)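 CYP isoforms 1A2, 2D6, 3A4, 2C9 and 2C19 were tested at 1 and 10 µM. Results are % inhibition compared with a no-inhibitor control, run in triplicate.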
In general terms: Microsomes from liver hold many membrane-bound enzymes, among them those of drug oxidation.

Data set [1] can be described thus: Apparent volume of distribution in Sprague-Dawley rat at 5 mg/kg, iv administered as single bolus dose. The format is ADME, organism-based. Particulars: in vivo, read-out: Vz; call rule not given here. The gist of the method: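 Male Sprague-Dawley rats were dosed i.v. in a vehicle of 20% NMP + 20% ethanol + 60% PEG 200. T1/2, CL and Vz were derived. Values are mean ± SD, n = 3.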
Data set [2] can be described thus: Oral bioavailability in Sprague-Dawley rat at 10 mg/kg. Particulars: in vivo. The format is ADME, organism-based. A digest of the protocol: (§3)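 Male Sprague-Dawley rats were dosed orally as a 0.5% methylcellulose suspension. Cmax, AUC0-24, Tmax, T1/2 and %F were determined. Values are mean ± SD, n = 3.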
Data set [3] in a line: Half life in Sprague-Dawley rat at 10 mg/kg, po. Particulars: in vivo. The format is ADME, organism-based. The gist of the method:
as §3

A further data set addresses Cytochrome P450 2C19 (Homo sapiens, UniProt P33261). Kind of data set: Inhibition of CYP2C19 in human liver microsomes at 1 uM measured after 40 mins in presence of NADPH by LC/MS/MS analysis. The format is ADME. The gist of the method: as §2
A further data set addresses Cytochrome P450 3A4 (Homo sapiens, UniProt P08684). Kind of data set: Inhibition of CYP3A4 in human liver microsomes at 1 uM measured after 20 mins in presence of NADPH by LC/MS/MS analysis. Format: ADME. The gist of the method:
as §2

In another data set the target is Cytochrome P450 2C9 (Homo sapiens, UniProt P11712). In words: Inhibition of CYP2C9 in human liver microsomes at 1 uM measured after 20 mins in presence of NADPH by LC/MS/MS analysis. The format is ADME. The gist of the method: as §2
Cytochrome P450 2C9, sequence (P11712 whole entry): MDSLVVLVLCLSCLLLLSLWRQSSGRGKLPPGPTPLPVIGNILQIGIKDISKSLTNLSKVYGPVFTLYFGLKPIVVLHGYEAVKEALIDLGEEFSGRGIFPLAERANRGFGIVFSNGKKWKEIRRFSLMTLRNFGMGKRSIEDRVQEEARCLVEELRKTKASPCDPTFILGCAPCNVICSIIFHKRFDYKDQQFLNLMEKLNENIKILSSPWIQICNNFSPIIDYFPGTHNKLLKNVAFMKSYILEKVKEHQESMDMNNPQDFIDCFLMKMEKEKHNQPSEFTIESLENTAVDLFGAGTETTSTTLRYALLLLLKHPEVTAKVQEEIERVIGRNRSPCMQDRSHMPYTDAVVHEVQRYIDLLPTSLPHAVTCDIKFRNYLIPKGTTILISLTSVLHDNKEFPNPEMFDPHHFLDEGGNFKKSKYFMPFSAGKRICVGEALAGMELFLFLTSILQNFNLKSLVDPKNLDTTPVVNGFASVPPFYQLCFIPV
For data set [4], the system named is Cavia porcellus. Kind of data set: Analgesic activity in Dunkin Hartley guinea pig hyperalgesia pain model assessed as inhibition of LPS-induced thermal hyperalgesia at 100 mg/kg, po qd administered 4 hrs prior to LPS stimulation measured after 4.5 hrs by plantar test relative to control. The format is functional. The gist of the method: (§4)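 LPS was injected into the guinea pig plantar to induce thermal hyperalgesia, and compound was given orally. Response is expressed as % hyperalgesia, with a saline-injected naive group as 0% and the vehicle-treated LPS group as 100%. Values are mean ± SEM, n = 8 per dose group.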

Data set [5] can be described thus: Plasma concentration in Dunkin Hartley guinea pig model of LPS-induced thermal hyperalgesia pain at 100 mg/kg, po qd measured 7 hrs post dose by LC/MS/MS analysis. Format: ADME, organism-based, Cavia porcellus. A digest of the protocol: (§5)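 In the guinea pig LPS thermal hyperalgesia model, plasma and CSF drug levels were measured at the pharmacodynamic time point after oral dosing. Concentrations are means of n = 8 animals per dose group.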

A short description of data set [6]: Drug uptake in CSF of Dunkin Hartley guinea pig model of LPS-induced thermal hyperalgesia pain at 100 mg/kg, po qd measured 7 hrs post dose by LC/MS/MS analysis. Format: ADME, organism-based, Cavia porcellus, Cerebrospinal fluid. Particulars: read-out: Drug uptake. The gist of the method: as §5
For data set [7], the target named is T2, Prostaglandin E synthase (Homo sapiens) (UniProt O14684).
T2 sequence (whole entry): T1 sequence (O14684 whole entry)
In words: Inhibition of recombinant human mPGES-1 expressed in CHO cells assessed as reduction in PGE2 formation at 1 uM using PGH2 a substrate preincubated for 10 mins followed by substrate addition measured after 1 min relative to control. Format: cell-based. The gist of the method: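 mPGES-1 enzyme inhibition. % inhibition values are means of two experiments in duplicate. IC50 values were derived from graphs of at least two experiments in duplicate.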

Another data set deals with Cytochrome P450 2D6 (Homo sapiens, UniProt P10635). Described as §1. Format: ADME. Particulars: microsomes, 20 min, 10 µM. The gist of the method: as §2
Cytochrome P450 2D6, sequence (P10635 whole entry): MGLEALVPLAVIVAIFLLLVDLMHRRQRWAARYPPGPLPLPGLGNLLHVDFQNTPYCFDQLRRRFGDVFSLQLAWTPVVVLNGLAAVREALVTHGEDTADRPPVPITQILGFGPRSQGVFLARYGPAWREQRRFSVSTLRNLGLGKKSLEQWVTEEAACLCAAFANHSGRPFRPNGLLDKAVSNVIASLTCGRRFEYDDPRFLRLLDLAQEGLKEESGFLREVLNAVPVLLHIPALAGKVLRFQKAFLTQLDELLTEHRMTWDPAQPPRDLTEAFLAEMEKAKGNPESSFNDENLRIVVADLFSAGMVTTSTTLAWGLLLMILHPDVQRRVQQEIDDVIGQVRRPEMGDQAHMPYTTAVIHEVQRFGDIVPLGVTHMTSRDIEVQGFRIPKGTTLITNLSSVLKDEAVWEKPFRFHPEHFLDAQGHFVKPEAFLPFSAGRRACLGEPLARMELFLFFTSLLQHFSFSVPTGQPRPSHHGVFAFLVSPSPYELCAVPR
Data set [8] is described as follows: Cmax in Guinea pig at 100 mg/kg, po. The format is ADME, organism-based, Cavia porcellus. Set-up: dose 100 mg/kg, route oral. The settings on record: in vivo. A digest of the protocol:
(§6)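 Single oral dose given to guinea pigs as a 0.5% methylcellulose suspension. Values are mean ± SD, n = 3.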

A short description of data set [9]: AUC (0 to 24 hrs) in Guinea pig at 100 mg/kg, po. The format is ADME, organism-based, Cavia porcellus. Set-up: time < 24 hr, dose 100 mg/kg, route oral. The settings on record: in vivo. The gist of the method: as §6
Data set [10] is described as follows: Tmax in Guinea pig at 100 mg/kg, po. The settings on record: in vivo. The format is ADME, organism-based, Cavia porcellus. The gist of the method:
as §6

Data set [11] concerns the target T3, COX2 (Homo sapiens, UniProt P35354).
T3 sequence (P35354 whole entry): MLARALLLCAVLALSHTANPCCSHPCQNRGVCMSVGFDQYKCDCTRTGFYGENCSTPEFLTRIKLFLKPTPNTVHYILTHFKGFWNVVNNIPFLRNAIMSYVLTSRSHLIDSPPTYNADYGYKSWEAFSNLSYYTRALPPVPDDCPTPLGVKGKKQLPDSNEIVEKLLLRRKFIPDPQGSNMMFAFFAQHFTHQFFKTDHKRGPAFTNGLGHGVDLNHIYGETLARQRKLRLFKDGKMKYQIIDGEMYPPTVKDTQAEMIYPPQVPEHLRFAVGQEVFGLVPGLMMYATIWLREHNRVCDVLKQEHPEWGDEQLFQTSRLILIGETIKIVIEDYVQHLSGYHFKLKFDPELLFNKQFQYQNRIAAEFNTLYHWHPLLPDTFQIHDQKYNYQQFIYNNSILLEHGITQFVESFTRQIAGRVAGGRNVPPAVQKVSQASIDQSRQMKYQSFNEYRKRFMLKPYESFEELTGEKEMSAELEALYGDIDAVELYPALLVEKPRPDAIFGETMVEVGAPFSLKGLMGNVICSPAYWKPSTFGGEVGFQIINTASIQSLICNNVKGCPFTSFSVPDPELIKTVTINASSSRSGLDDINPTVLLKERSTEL
In words: Inhibition of recombinant human N-terminal His-tagged COX2 expressed in baculovirus infected Sf21 insect cells assessed as decrease in PGE2 release at 1 uM using arachidonic acid as substrate preincubated for 15 mins followed by arachidonic acid addition measured after 5 mins relative to control. The settings on record: probe arachidonic acid.

For data set [12], the target named is T3, COX2. In words: Inhibition of recombinant human N-terminal His-tagged COX2 expressed in baculovirus infected Sf21 insect cells assessed as decrease in PGE2 release at 10 uM using arachidonic acid as substrate preincubated for 15 mins followed by arachidonic acid addition measured after 5 mins relative to control. Particulars: probe arachidonic acid.
Data set [13] concerns Cavia porcellus. In words: Analgesic activity in Dunkin Hartley guinea pig hyperalgesia pain model assessed as inhibition of LPS-induced thermal hyperalgesia at 200 mg/kg, po qd administered 4 hrs prior to LPS stimulation measured after 4.5 hrs by plantar test relative to control. The format is functional. The gist of the method:
as §4

A short description of data set [14]: Plasma concentration in Dunkin Hartley guinea pig model of LPS-induced thermal hyperalgesia pain at 200 mg/kg, po qd measured 7 hrs post dose by LC/MS/MS analysis. The format is ADME, organism-based, Cavia porcellus. The gist of the method: as §5
The nature of data set [15]: Drug uptake in CSF of Dunkin Hartley guinea pig model of LPS-induced thermal hyperalgesia pain at 200 mg/kg, po qd measured 7 hrs post dose by LC/MS/MS analysis. Format: ADME, organism-based, Cavia porcellus, Cerebrospinal fluid. Particulars: read-out: Drug uptake. A digest of the protocol:
as §5

Cytochrome P450 3A4, sequence (P08684 whole entry): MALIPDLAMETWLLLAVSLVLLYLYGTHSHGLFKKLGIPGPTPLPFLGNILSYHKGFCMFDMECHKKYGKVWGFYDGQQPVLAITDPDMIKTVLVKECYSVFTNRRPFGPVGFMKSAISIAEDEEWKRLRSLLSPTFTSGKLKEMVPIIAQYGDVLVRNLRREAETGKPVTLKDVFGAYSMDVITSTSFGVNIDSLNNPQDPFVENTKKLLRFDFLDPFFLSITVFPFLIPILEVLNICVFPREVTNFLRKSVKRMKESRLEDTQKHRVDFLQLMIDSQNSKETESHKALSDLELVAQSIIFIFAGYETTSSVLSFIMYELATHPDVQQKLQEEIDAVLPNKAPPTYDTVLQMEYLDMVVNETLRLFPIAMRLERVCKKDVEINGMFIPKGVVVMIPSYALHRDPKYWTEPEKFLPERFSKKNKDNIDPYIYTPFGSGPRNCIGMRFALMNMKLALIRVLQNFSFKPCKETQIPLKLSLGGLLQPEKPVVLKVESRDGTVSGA
Cytochrome P450 2C19, sequence (P33261 whole entry): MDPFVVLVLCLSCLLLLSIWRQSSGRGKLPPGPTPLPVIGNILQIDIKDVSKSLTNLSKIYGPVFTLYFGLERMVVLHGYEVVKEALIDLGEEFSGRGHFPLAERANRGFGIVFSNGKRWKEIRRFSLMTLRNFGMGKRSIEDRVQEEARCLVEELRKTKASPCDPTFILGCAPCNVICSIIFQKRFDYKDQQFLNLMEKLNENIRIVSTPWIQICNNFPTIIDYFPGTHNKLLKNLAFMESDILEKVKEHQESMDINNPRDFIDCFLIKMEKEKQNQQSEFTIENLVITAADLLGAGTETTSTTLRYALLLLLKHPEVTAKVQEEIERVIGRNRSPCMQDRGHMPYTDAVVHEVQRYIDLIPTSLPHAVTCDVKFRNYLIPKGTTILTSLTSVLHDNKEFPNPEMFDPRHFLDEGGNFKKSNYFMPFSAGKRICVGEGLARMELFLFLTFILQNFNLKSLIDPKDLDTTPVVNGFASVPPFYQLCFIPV
CYP2D6, sequence (P10635 whole entry, canonical isoform): as the sequence (P10635 whole entry) above

For orientation: IC50 means the concentration at which inhibition is half-maximal. What is called inhibition is the change of the read-out against control, counted positive when it falls. One may read the bioavailability as dose-corrected exposure relative to a reference, in per cent. Read a high bioavailability as good availability. A word on the half-life: it is how long it takes for the measured level to halve. The low end stands for rapid decline, the high end for slow decline. For orientation: inhibition in vivo means the change of the read-out against control, counted positive when it falls. Turning to `CC1(C)Oc2cc(C#Cc3cc(Cl)ccc3F)ccc2-c2[nH]c(-c3c(F)cccc3Cl)nc21`, the IC50 at Prostaglandin E synthase is 839 nM. Further, on CYP2D6, the inhibition at 20 min, 10 µM was found to be 26.6%. In addition, the Vd in data set [1] amounted to 5.3 L/kg. Besides, in data set [2], the bioavailability came to 85%. Also, the half-life in data set [3] was 6.77 h. Moreover, the “inhibition (INH)” value at Cytochrome P450 2C19, on Cytochrome P450 3A4 and at Cytochrome P450 2C9 was “Not Active” each time. In the data set with Cavia porcellus [4], the inhibition in vivo at 100 mg/kg is 26%. Also, the concentration at 7 h in data set [5] is 13.8 µM; in data set [6], 0.00263 µM.
One may read the Cmax as the peak of the concentration-time curve. For orientation: AUC(0-t) means exposure summed from dosing to a finite time, without extrapolation to infinity. Broadly, the Tmax is the time from dosing to the highest level. Take `CC1(C)Oc2cc(-c3cccc(OC(F)(F)F)c3)ccc2-c2[nH]c(-c3c(F)cccc3Cl)nc21`: the inhibition in data set [7] turned out to be 97.9%. Besides, the IC50 on Prostaglandin E synthase stood at 840 nM. Besides, the “inhibition (INH)” value at Cytochrome P450 2D6, at Cytochrome P450 2C19, on Cytochrome P450 3A4 and on Cytochrome P450 2C9 was “Not Active” in each case. Further, the Vd in data set [1] came to 3.11 L/kg. Moreover, the bioavailability in [2] stood at 33%. In addition, the half-life in [3] was 11.2 h. Further, the Cmax in [8] was 803 ng/mL. The molecule further displayed an AUC(0-t) at 24 h in [9] of 13400 ng·h/mL. For the same molecule, the Tmax in data set [10] stood at 24 h. The inhibition at 5 min, 1 µM on COX2 [11] came out at 2.37%. The inhibition at 5 min, 10 µM at COX2 [12] was determined as 24.2%. The inhibition in vivo at 200 mg/kg in the data set on Cavia porcellus [13] stood at 38%. For the same molecule, the results for the concentration at 7 h in data set [14] and in [15] were 7.5 to 7.54 µM and 0.00922 µM, respectively.
